Results as given in the EternaBench riboswitch data.

System: MS2 coat protein
Test: apparent Kd, MS2 coat protein; higher = weaker binding; RNA-MaP array; FMN 200 µM where present
In short: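 Each design was made on Illumina sequencing-chip clusters by stalled E. coli RNA polymerase and titrated with SNAP-549-labelled MS2 coat protein from 0.7 or 1.5 nM, doubling to 3 µM, in the absence and then the presence of constant ligand. The buffer was 100 mM Tris-HCl pH 7.5, 80 mM KCl, 4 mM MgCl2, BSA, DTT, yeast tRNA and Tween-20. The apparent Kd is the median of filtered per-cluster fits of binding curves, with green signal normalised to red-channel RNA signal and control-cluster median Fmax.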

[1] = designed as: OFF switch for flavin mononucleotide, no ligand
[2] = ligand present: flavin mononucleotide, designed as: OFF switch for flavin mononucleotide
[3] = designed as: ON switch for flavin mononucleotide, no ligand
[4] = ligand present: flavin mononucleotide, designed as: ON switch for flavin mononucleotide

Sequence: AUAAACCUAGGAUAUACAUGAGGAUCACCCAUGUAAGGGCAAUGCCCAUGCUCCUCAUGUAGAAGGAGGAGCAG
- apparent Kd [1]: 21.8 nM
- apparent Kd [2]: 25.5 nM

Sequence: GGACGUCACAUGAACAUGAGGAUCACCCAUGUAAAUUCUCAUGAGGAUAUGGAUCCUAAUUGGAUCCAGAAGGCAUGGACGUCC
- apparent Kd [3]: 960 nM
- apparent Kd [4]: 373 nM

Sequence: UGAUCUUACAUGAGGAUCACCCAUGUAGGCCAGUAACUAACCAGAAGGCACGUAGAGUAAAACAGUGAGGAUAUGGAUGACAUA
- apparent Kd [3]: 11.7 nM
- apparent Kd [4]: 6.32 nM

Sequence: AAUUAUAGGUAGAAGGUACUGACUUAUGUGUUGUAAGGAUAUACCAAAUUAUUAGAUCUCAAGUUACAUGAGGAUCACCCAUGU
- apparent Kd [3]: 9.18 nM
- apparent Kd [4]: 7.97 nM

Sequence: GACAGACAUGAGGAUCACCCAUGUGAAAACGUACAAGGAUAUGUGUGGAAACCGUACUAUACAGAAGGUGUCUGUC
- apparent Kd [3]: 94.5 nM
- apparent Kd [4]: 87 nM

Sequence: AAGAGGCGAGGAUAUACAUGAGGAUCACCCAUGUAAUCCGGAUAAGGAAGCAUGUCGUGUAGAAGGUGCCAUGA
- apparent Kd [1]: 20.7 nM
- apparent Kd [2]: 19.2 nM

Sequence: CGGUCGAUGUAAGGAUAUCGACUGGAUAACAGUCGAGAAGGUACAUGAGGAUCACCCAUGUAAUCCAAUAAUAAAUAACGACCG
- apparent Kd [1]: 11.4 nM
- apparent Kd [2]: 23.2 nM

Sequence: GUUUUGAUAGGAUAUACAUGAGGAUCACCCAUGUCCCACCCGUUACCUAUGACCAUAUGUAGAAGGAUCGUUUG
- apparent Kd [1]: 98.1 nM
- apparent Kd [2]: 83.9 nM

Sequence: ACAUGAGGAUCACCCAUGUAUACAUAGGAUAUUGAGGAUCAGGGAUGUUUUACAGGAUAUGUCUACAAGAAGGAUGCAAGUAAA
- apparent Kd [3]: 35.6 nM
- apparent Kd [4]: 30 nM

Sequence: GUGUACGGAGGAUAUAUAUGGGCAGCAUACGCUGCAGCUUCACAUGAGGAUCACCCAUGUAGAAGGCUGUGCAC
- apparent Kd [1]: 22.4 nM
- apparent Kd [2]: 129 nM

Sequence: GAGUGACAUGAGGAUCACCCAUGUAAGGAUAUACGGUUGGUAGAGAGAGGGCUAAAGGGUAGAAGGUACGAAGG
- apparent Kd [1]: 76.7 nM
- apparent Kd [2]: 48.7 nM

Sequence: GUAUGAGCGAUAGGAUAUACUGAGAUUGAAUGGGUAGAAGGAUCACUUGUGUGGAAGACAUGAGGAUCACCCAUGUCACGGGCC
- apparent Kd [3]: 52.3 nM
- apparent Kd [4]: 157 nM

Sequence: ACUGACAUGAGGAUCACCCAUGUCUUGAAUAGGUCAAAUUCACAGGAUAUGCGCUCGGCCAAGGCGCAGAAGGGUGAUGCAAUG
- apparent Kd [3]: 57.9 nM
- apparent Kd [4]: 11.1 nM

Sequence: UUGUUAUAUGUAGGAUAUGCAUAUUGUUGUUAUGCAGAAGGACAUGAGGAUCACCCAUGUAUAUUAUUGUUAUAUAUUGUAUAU
- apparent Kd [1]: 25.4 nM
- apparent Kd [2]: 34.6 nM

Sequence: AGUCGGAGCAGAGGAUAUACAUGAGGAUCACCCAUGUAAUAAGAUCAAGCCUGGAAACAGGCAAUGUAGAAGGCUGCUCCGACA
- apparent Kd [1]: 34.2 nM
- apparent Kd [2]: 338 nM

Sequence: UGGCGCAUGUGAGGAUAUAGUGGGUAGUAACUACUAGAAGGUACAUGAGGAUCACCCAUGUACUUGGGUUUGUCAGGAACUCCU
- apparent Kd [1]: 6.57 nM
- apparent Kd [2]: 8.33 nM

Sequence: UAAAUGUGAGGAUAUCAGGUGUGCUAGCGUACUGGUACAUCUGAGAAGGCACAUGAGGAUCACCCAUGUUCCUU
- apparent Kd [1]: 16.8 nM
- apparent Kd [2]: 61.3 nM

Sequence: UAUAUAUAGUAAGGAUAUGUAAUUAUUUUAUGAACAGAAGGUACUGACAUGAGGAUCACCCAUGUUUUAGUGUGGGCAUGUAGA
- apparent Kd [1]: 82.9 nM
- apparent Kd [2]: 119 nM

Sequence: GGCAAAUGAGCAGGAUAUACAGUACAUGCCUAAUGGAUUCACGCACAUGAGGAUCACCCAUGUACGUAGAAGGGCUCCGAGGAG
- apparent Kd [1]: 12.2 nM
- apparent Kd [2]: 14.4 nM

Sequence: GGAUGUCAAAGACAUCCUAAACGAACAUGAGGAUCACCCAUGUAGGAUAUGCUACUCAAAGAGUAGCAGAAGGACAUGUGCCUU
- apparent Kd [1]: 35 nM
- apparent Kd [2]: 238 nM

Sequence: CUGAAGUCAGGAUAUCGUUAAUUUAGUUGUUUGUAUUAGUUCGAGAAGGGACAUGAGGAUCACCCAUGUAAGUC
- apparent Kd [1]: 33.9 nM
- apparent Kd [2]: 45.9 nM

Sequence: UGUAUGUAGGCAGGAUAUACAUGAAUAUAUAUGAUGUAGUAUGAUGUAACAUGAGGAUCACCCAUGUAGAAGGGCCGGUGUAUG
- apparent Kd [1]: 69.2 nM
- apparent Kd [2]: 154 nM

Sequence: AGGAUGCGUGCAGGAUAUCGAGUCGGGAUGGCUCGCGUGGUGUGCCACAUGAGGAUCACCCAUGUCGAGAAGGGCAGGCGGCGC
- apparent Kd [1]: 535 nM
- apparent Kd [2]: 256 nM

Sequence: AGCUGUGGCCGAGGAUAUCUAGCUUCAAUAACCGAAAUAUAAUCGGACAUGAGGAUCACCCAUGUAGAGAAGGCGGUCUCAGCA
- apparent Kd [1]: 29.6 nM
- apparent Kd [2]: 29.6 nM

Sequence: GCACAUGAGGAUCACCCAUGUGGUCCAGAAGGCCAGAGGGCUUGCUUUUCGCAGGCCUUUCAAAUGGAGGAUAUGGAGGGUUCU
- apparent Kd [3]: 207 nM
- apparent Kd [4]: 42.7 nM

Sequence: UUUACUUACGAAGGAUAUGGAUACAUGAGGAUCACCCAUGUAUGUAUGAUGAUCUAGUAGUUGGGCCAGAAGGUCGUGAUUAUU
- apparent Kd [1]: 16.9 nM
- apparent Kd [2]: 21.8 nM

Sequence: GAGUGGAAGGCCGCUACAUGAGGAUCACCCAUGUGCUAAGCACAGGAUAUCGCGCUGGCCCGGCGCGAGAAGGGUGACGGCCUU
- apparent Kd [3]: 737 nM
- apparent Kd [4]: 283 nM

Sequence: GUCAGCUCGUGAGGAUAUACAUGUGCUGGAUACAGCAUUAAAUAAUUCACAUGAGGAUCACCCAUGUAGAAGGCACGAGCUGAU
- apparent Kd [1]: 17.9 nM
- apparent Kd [2]: 42.9 nM

Sequence: UGUGCGUUGAUCUUCGAUCGGUGUACAUGAGGAUCACCCAUGUAGGAUAUUCUAAGACGCAGAUAGGAGAAGGACAUUGGUUUU
- apparent Kd [1]: 22.9 nM
- apparent Kd [2]: 64.1 nM

Sequence: UUUCCGCGAGGAUAUGCGGGUUGUGCUUUUCAUUUCUUAUAACAUGAGGAUCACCCAUGUAGAAGGUGCUUCUU
- apparent Kd [1]: 151 nM
- apparent Kd [2]: 144 nM

Sequence: AAAUUCCUCACAGGAUAUCCUACAUGAGGAUCACCCAUGUACUAACUGAGCAAAUUGCAACAAAAGGAGAAGGGUGAGGUGAAG
- apparent Kd [3]: 36.3 nM
- apparent Kd [4]: 4.25 nM

Sequence: UGGUUGUCAGGAUAUUGGGUAUUCAACUUUAGUUUUAUAUUCGAGAAGGGACAUGAGGAUCACCCAUGUUACGU
- apparent Kd [1]: 36.2 nM
- apparent Kd [2]: 166 nM

Sequence: AUCAGCUCGUCAGGAUAUACGUCACUGCCUCAGCAGUGUGGUAAGAUCACAUGAGGAUCACCCAUGUAGAAGGGACGAGCUGAU
- apparent Kd [1]: 15.5 nM
- apparent Kd [2]: 299 nM

Sequence: UUGGCGACGUAGAAGGGUGACAUGAGGAUCACCCAUGUGCCGAUAUUCCUCGAGAUAUGUCGGCCACAGGAUAUACGUGCCAUC
- apparent Kd [3]: 51.8 nM
- apparent Kd [4]: 98.6 nM

Sequence: GCCAUCGUAUGAGGAUAUGCUCCGGUUUCCGGAGCAGAAGGCAUGUCAUAAGACAUGAGGAUCACCCAUGUAGUUAAGAUGGCA
- apparent Kd [3]: 135 nM
- apparent Kd [4]: 9.66 nM

Sequence: UGACACUUGAGGGUCUCCCUUGACAUGAGGAUCACCCAUGUGCAGGAUAUACGUGUGAUGGUAUAGUAGAAGGGCACUCUAUGU
- apparent Kd [1]: 27.7 nM
- apparent Kd [2]: 35.6 nM

Sequence: ACAUUGAAUGUGAGGAUAUCGAUGUGAUGGGUUGUCGAGAAGGCACAUGAGGAUCACCCAUGUGGGUUGUAGCA
- apparent Kd [1]: 144 nM
- apparent Kd [2]: 362 nM

Sequence: AGUAACAGAGGAUAUACUGUUUUAUGUGUUUGUUGUUUUAAACAUGAGGAUCACCCAUGUAGAAGGCUGAAUAA
- apparent Kd [1]: 20.1 nM
- apparent Kd [2]: 21.2 nM

Sequence: AAUAACAGAGGAUAUACUAUUUUAUGUGUUUGUUGUUUUGAACAUGAGGAUCACCCAUGUAGAAGGCUGAUUAA
- apparent Kd [1]: 40.5 nM
- apparent Kd [2]: 47 nM

Sequence: GUAGCAUACCGAGGAUAUUCAUAUAAUACAUGAGGAUCACCCAUGUUAUAUAGGCGAAAGCCUUGGGAGAAGGCGGAAUGCUAC
- apparent Kd [4]: 10.8 nM

Sequence: UACAUGAGGAUCACCCAUGUUUUGUCGUGUAUGGUAUUUAUCUAGGAUAUCAAUUUACUUAUUUAUGAGAAGGAGAAUAUUAAU
- apparent Kd [1]: 32.4 nM
- apparent Kd [2]: 31.3 nM

Sequence: GGUUGGCGAGGAUAUACAUGAGGAUCACCCAUGUGGUCCUAAAAUAAAAUAAACCUUUGUAGAAGGCGCGGGUC
- apparent Kd [1]: 268 nM
- apparent Kd [2]: 428 nM

Sequence: AGACGGAGCUGAGGAUAUUACAUGAGGAUCACCCAUGUAAGUCUCCAGGAAACUGGAGACAAAUGUAAGAAGGCAGCUCCGUCA
- apparent Kd [1]: 19.3 nM
- apparent Kd [2]: 29.5 nM

Sequence: AUGCUAGUGUGAGGAUAUCAACAUGAGGAUCACCCAUGUUGGAAGUACCCGACAUGAGGUACGGAUGAGAAGGUACAUUAGCAU
- apparent Kd [1]: 15.6 nM
- apparent Kd [2]: 25.3 nM

Sequence: AAAACGAAAGUCGAACGAUGUAGCAGAAGGACAUGAGGAUCACCCAUGUCAGCUGUAACAGCCAUGUAGGAUAUGCUACAUUUU
- apparent Kd [1]: 5.47 nM
- apparent Kd [2]: 6.35 nM

Sequence: GAGCGCUGUCGAGAGGAUAUGCGGUGAUGGACAUGAGGAUCACCCAUGUUAGCGAUAGCAUUACGGUAGAAGGCUCUACAGCUGC
- apparent Kd [3]: 33.4 nM
- apparent Kd [4]: 15.4 nM

Sequence: CCGAAUGUCACAGGAUAUGGUCCGGGCACGGGACCAGAAGGGUGAUCUCACAUGAGGAUCACCCAUGUGCAGGCGUUAGGCUGC
- apparent Kd [3]: 18.6 nM
- apparent Kd [4]: 86 nM

Sequence: CCGGAAACGGGUAGCUGUACAUGAGGAUCACCCAUGUGAUCAGAGGAUAUGGAUCCUAAUUGGAUCCAGAAGGCUGUCAGCUAC
- apparent Kd [3]: 119 nM
- apparent Kd [4]: 29.1 nM
